{"source": "paper PMC3936293", "about": "(Theranostics, 2014)", "key": {"[1]": {"conditions": "literature data, ref [11]; cited from earlier work"}, "[2]": {"assay": "PET/CT imaging of tumor and organ uptake", "assay_type": "in vivo", "conditions": "male, human, total radioactivity"}, "[3]": {"assay": "Metabolite analysis of plasma and urine by RP-HPLC", "assay_type": "in vivo, human", "method_in_brief": "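Plasma was prepared by centrifuging blood drawn at 5 min, 30 min, 1 h and 4 h p.i., deproteinised with two volumes of ethanol, centrifuged again, and the supernatant analysed. In patient 2, a 2 h urine sample was loaded onto a C18 cartridge and eluted with ethanol. Analysis used reversed-phase HPLC (C18; 0.1% TFA in water/acetonitrile gradient) with photodiode-array and flow-through gamma detection.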"}, "[4]": {"assay": "Safety monitoring after injection", "assay_type": "in vivo, human", "conditions": "4 patients; laboratory tests before and 1-2 weeks after injection", "method_in_brief": "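Patients were monitored from tracer administration until the end of the last PET/CT session (20 h p.i.) by interview, electrocardiography, heart rate and blood pressure. Serum electrolytes, liver and pancreatic enzymes, creatinine and blood counts were measured before and 1-2 weeks after injection (130-233 MBq; 10-17 µg).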"}, "Radiation dosimetry": {"assay": "Radiation dosimetry", "assay_type": "in vivo, human", "method_in_brief": "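PET scans were taken at 20 min, 4 h and 20 h p.i., with attenuation correction by 68Ge transmission or CT. Body-weight-normalised SUVs came from circular ROIs centred in each organ. Urine was collected to 18 h in patients 2 and 3, and total excretion was calculated from 1 mL aliquots. Absorbed doses were computed in OLINDA/EXM 1.0 from the time-activity curves and urinary excretion (dynamic bladder model, 3-h voiding interval). Values are mean ± SD.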"}, "[5]": {"assay": "Blood radioactivity clearance", "assay_type": "in vivo, human", "conditions": "bi-exponential fit of blood radioactivity concentration, 4 patients", "method_in_brief": "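Four patients with newly diagnosed prostate cancer, fasted at least 4 h, received the 64Cu-labelled GRPr antagonist (130-233 MBq; 10-17 µg) diluted in 0.9% NaCl with 0.1% bovine serum albumin. Venous blood was drawn at 1, 2, 3, 4, 5, 10, 15 and 30 min and at 1, 2 and 4 h p.i. Radioactivity per mL was gamma-counted, reported as mean ± SD, and fitted bi-exponentially.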"}, "[6]": {"conditions": "OLINDA/EXM 1.0, dynamic bladder model, 3-hour voiding interval, mean ± SD"}}, "note": "Where two headings read alike, the source gives them in different places."}
{"compound": "C[N+](C)(CF)CCO", "note": "[^18F-fluorocholine]", "values": [{"measurement": "Effective dose", "setting": "[1]", "value": "0.031 ± 0,007 mSv/MBq"}, {"measurement": "Radiation dose kidney", "setting": "[1]", "value": "0.159 ± 0,072 mSv/MBq"}, {"measurement": "Radiation dose liver", "setting": "[1]", "value": "0.059 ± 0,012 mSv/MBq"}, {"measurement": "Radiation dose spleen", "setting": "[1]", "value": "0.054 ± 0,021 mSv/MBq"}, {"measurement": "Radiation dose urinary bladder wall", "setting": "[1]", "value": "0.063 ± 0,060 mSv/MBq"}]}
{"compound": "CC(C)C[C@H](NC(=O)C[C@H](O)[C@H](CC(C)C)NC(=O)[C@H](Cc1c[nH]cn1)NC(=O)CNC(=O)[C@@H](NC(=O)[C@H](C)NC(=O)[C@H](Cc1c[nH]c2ccccc12)NC(=O)[C@H](CCC(N)=O)NC(=O)[C@@H](Cc1ccccc1)NC(=O)COCCOCCOCCOCCNC(=O)CN1CCCN2CCN(CCCN(CC(=O)O)CC2)CC1)C(C)C)C(N)=O", "note": "[^64Cu-CB-TE2A-AR06, (^64Cu-4,11-bis(carboxymethyl)-1,4,8,11-tetraazabicyclo(6.6.2)hexadecane)-PEG4-D-Phe-Gln-Trp-Ala-Val-Gly-His-Sta-LeuNH2, metal not drawn]", "values": [{"measurement": "SUV at 4 h", "setting": "[2]; bladder", "value": "14 ± 6.63", "unit": "SUV"}, {"measurement": "SUV at 4 h", "setting": "[2]; intestine", "value": "0.78 ± 0.68", "unit": "SUV"}, {"measurement": "SUV at 4 h", "setting": "[2]; kidney parenchyma", "value": "1.64 ± 0.37", "unit": "SUV"}, {"measurement": "SUV at 20 h", "setting": "[2]; kidney parenchyma", "value": "0.71 ± 0.34", "unit": "SUV"}, {"measurement": "SUV at 4 h", "setting": "[2]; liver", "value": "1.8 ± 1.02", "unit": "SUV"}, {"measurement": "SUV at 4 h", "setting": "[2]; pancreas", "value": "6.73 ± 3.34", "unit": "SUV"}, {"measurement": "SUV at 20 h", "setting": "[2]; pancreas", "value": "0.28 ± 0.22", "unit": "SUV"}, {"measurement": "SUV at 4 h", "setting": "[2]; prostate", "value": "0.95 ± 0.42", "unit": "SUV"}, {"measurement": "SUV at 4 h", "setting": "[2]; urinary tract collection system", "value": "5.86 ± 5.34", "unit": "SUV"}, {"measurement": "metabolites in urine", "setting": "[3]; patient 2, 2 h urine sample, C18 column, ethanol elution", "value": "Only the parent compound was detected"}, {"measurement": "metabolites in plasma", "setting": "[3]; plasma at 5 min p.i., ethanol protein precipitation", "value": "No metabolites were detected"}, {"measurement": "changes in vital signs, laboratory studies or electrocardiograms", "setting": "[4]", "value": "No significant changes"}, {"measurement": "Effective radiation dose", "setting": "Radiation dosimetry; [6]", "value": "0.019 ± 0.008", "unit": "mSv/MBq"}, {"measurement": "Radiation dose urinary bladder wall", "setting": "Radiation dosimetry; [6]", "value": "0.176 ± 0.001", "unit": "mSv/MBq"}, {"measurement": "Radiation dose kidney", "setting": "Radiation dosimetry; OLINDA/EXM 1.0, mean ± SD", "value": "0.033 ± 0.008", "unit": "mSv/MBq"}, {"measurement": "Radiation dose liver", "setting": "Radiation dosimetry; OLINDA/EXM 1.0, mean ± SD", "value": "0.039 ± 0.020", "unit": "mSv/MBq"}, {"measurement": "Radiation dose pancreas", "setting": "Radiation dosimetry; OLINDA/EXM 1.0, mean ± SD", "value": "0.094 ± 0.027", "unit": "mSv/MBq"}, {"measurement": "Radiation dose spleen", "setting": "Radiation dosimetry; OLINDA/EXM 1.0, mean ± SD", "value": "0.031 ± 0.024", "unit": "mSv/MBq"}, {"measurement": "initial half-life in blood", "setting": "[5]", "value": 5, "unit": "min"}, {"measurement": "terminal half-life in blood", "setting": "[5]", "value": 2.75, "unit": "h"}]}
